Experimental data taken from ChEMBL document CHEMBL3616408, “Elaboration of a fragment library hit produces potent and selective aspartate semialdehyde dehydrogenase inhibitors” (Bioorg Med Chem, 2015).
pKi: −log10 of the molar value. Calls of active or inactive are those of the source. The calls are words filed in the database; no cut-off is given here.

What was measured:
[1] = Inhibition of Streptococcus pneumoniae ASADH using aspartate semialdehyde and NADP+
Outline: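 Recombinant enzyme, stored at -20 °C in 50 mM HEPES pH 7, 1 mM EDTA, 1 mM DTT. Reverse reaction run at room temperature in 120 mM CHES pH 8.6, 200 mM KCl, with 0.15 mM ASA, 1.5 mM NADP and 20 mM phosphate; 30 μg ml−1 enzyme starts it. NADPH formation read at 340 nm. Inhibitor serially diluted; Ki from Dixon plot of initial velocities, assuming competition with ASA.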

[2] = (§1) Inhibition of Vibrio cholerae ASADH using aspartate semialdehyde and NADP+; conditions: for pKi: read-out: Ki
[3] = Selectivity index, ratio of Ki for Vibrio cholerae ASADH to KI for Streptococcus pneumoniae ASADH
Outline: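 Recombinant S. pneumoniae and V. cholerae ASADH, stored at -20 °C in 50 mM HEPES pH 7, 1 mM EDTA, 1 mM DTT. Reverse reaction run at r.t. in 120 mM CHES pH 8.6, 200 mM KCl, with 1.5 mM NADP, 20 mM phosphate, and ASA at 0.15 mM (sp) or 0.3 mM (vc). Enzyme was 30 μg ml−1. NADPH formation was read at 340 nm. Serially diluted inhibitor gave initial velocities, and Ki came from Dixon plots assuming competition with ASA. The index is vc Ki divided by sp Ki.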

[4] = tested on: Vibrio cholerae; test: Inhibition of Vibrio cholerae ASADH up to 4 mM using aspartate semialdehyde and NADP+
Outline: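 Recombinant V. cholerae enzyme assayed in reverse direction at r.t. in 120 mM CHES pH 8.6 with 200 mM KCl, 0.3 mM ASA, 1.5 mM NADP and 20 mM phosphate. Reaction started with 30 μg ml−1 enzyme, and NADPH formation followed at 340 nm. Inhibitor tested at concentrations up to 4 mM.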

[5] = tested on: Vibrio cholerae; test: as §1
[6] = tested on: Vibrio cholerae; test: Inhibition of Vibrio cholerae ASADH up to 2 mM using aspartate semialdehyde and NADP+
Outline: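 Recombinant V. cholerae enzyme assayed in reverse direction at r.t. in 120 mM CHES pH 8.6 with 200 mM KCl, 0.3 mM ASA, 1.5 mM NADP and 20 mM phosphate. Reaction started with 30 μg ml−1 enzyme, and NADPH formation followed at 340 nm. Inhibitor tested at concentrations up to 2 mM.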

## O=C(O)CN(Cc1ccc(C(=O)O)c(C(=O)O)c1)Cc1ccccc1C(F)(F)F
[1]
  pKi: 3.29
[2]
  pKi: 3.14
[3]
  Ratio Ki: 10

## O=C(O)CN(Cc1cccc(Br)c1)Cc1ccc(C(=O)O)c(C(=O)O)c1
[1]
  pKi: 3.35
[2]
  pKi: 3.18
[3]
  Ratio Ki: 10

## Cc1ccccc1CN(CC(=O)O)Cc1ccc(C(=O)O)c(C(=O)O)c1
[1]
  pKi: 3.28
[2]
  pKi: 3.14
[3]
  Ratio Ki: 10

## O=C(O)CN(Cc1ccccc1)Cc1ccc(C(=O)O)c(C(=O)O)c1
[1]
  pKi: 3.53
[2]
  pKi: 3.16

## Cc1ccc(CN(CC(=O)O)Cc2ccc(C(=O)O)c(C(=O)O)c2)cc1
[1]
  pKi: 4.20
[2]
  pKi: 3.22
[3]
  Ratio Ki: 10

## O=C(O)CN(Cc1ccc(OC(F)F)cc1)Cc1ccc(C(=O)O)c(C(=O)O)c1
[1]
  pKi: 4.27
[2]
  pKi: 3.16
[3]
  Ratio Ki: 10

## CN(CC(=O)O)Cc1ccc(C(=O)O)c(C(=O)O)c1
[1]
  pKi: 3.53
[2]
  pKi: 3.17

## O=C([O-])CCN(Cc1ccc(C(F)(F)F)cc1)Cc1ccc(C(=O)[O-])c(C(=O)[O-])c1.[Na+].[Na+].[Na+]
[1]
  pKi: 2.42
[2]
  Ki: Not Active
[4]
  inhibition: inactive

## CN(CC(=O)O)Cc1cccc(C(=O)O)c1C(=O)O
[1]
  pKi: 2.74
[5]
  inhibition: inactive

## O=CCN(CC(=O)O)Cc1ccc(C(=O)O)c(C(=O)O)c1
[1]
  pKi: 3.56
[2]
  pKi: 3.18

## N#CCCN(CC(=O)O)Cc1ccc(C(=O)O)c(C(=O)O)c1
[1]
  pKi: 3.66
[2]
  pKi: 3.30

## NC(=O)c1ccc(CN(CC(=O)O)Cc2ccc(C(=O)O)c(C(=O)O)c2)cc1
[1]
  pKi: 3.64
[2]
  pKi: 3.19
[3]
  Ratio Ki: 10

## C=CCN(CC(=O)O)Cc1ccc(C(=O)O)c(C(=O)O)c1
[1]
  pKi: 3.52
[2]
  pKi: 3.18

## O=C(O)CN(Cc1ccc(OC(F)(F)F)cc1)Cc1ccc(C(=O)O)c(C(=O)O)c1
[1]
  pKi: 4.44
[2]
  pKi: 3.18
[3]
  Ratio Ki: 10

## O=C(O)CN(Cc1ccc(C(=O)O)cc1)Cc1ccc(C(=O)O)c(C(=O)O)c1
[1]
  pKi: 4.14
[2]
  pKi: 3.20
[3]
  Ratio Ki: 10

## O=C([O-])CCN(Cc1ccc(Br)cc1)Cc1ccc(C(=O)[O-])c(C(=O)[O-])c1.[Na+].[Na+].[Na+]
[1]
  pKi: 2.44
[2]
  Ki: Not Active
[4]
  inhibition: inactive

## O=C(O)CN(Cc1ccc(C(=O)O)c(C(=O)O)c1)Cc1ccccc1Br
[1]
  pKi: 3.28
[2]
  pKi: 3.13
[3]
  Ratio Ki: 10

## O=C(O)c1ccc(CN[C@@H](CO)C(=O)O)cc1C(=O)O
[1]
  pKi: 3.49
[2]
  pKi: 3.18

## CC(C)(C)c1ccc(CN(CC(=O)O)Cc2ccc(C(=O)O)c(C(=O)O)c2)cc1
[1]
  pKi: 4.80
[2]
  pKi: 3.19
[3]
  Ratio Ki: 10

## C[C@H](NCc1ccc(C(=O)O)c(C(=O)O)c1)C(=O)O
[1]
  pKi: 3.53
[2]
  pKi: 3.22

## O=C([O-])CCNCc1ccc(C(=O)[O-])c(C(=O)[O-])c1.[Na+].[Na+].[Na+]
[1]
  pKi: 2.62
[2]
  Ki: Not Active
[6]
  inhibition: inactive

## O=C(O)CN(Cc1ccc(Br)cc1)Cc1ccc(C(=O)O)c(C(=O)O)c1
[1]
  pKi: 4.24
[2]
  pKi: 3.20
[3]
  Ratio Ki: 10

## O=C(O)CN(Cc1cccc(OC(F)(F)F)c1)Cc1ccc(C(=O)O)c(C(=O)O)c1
[1]
  pKi: 3.37
[2]
  pKi: 3.16
[3]
  Ratio Ki: 10

## O=C(O)CNCc1ccc(C(=O)O)c(C(=O)O)c1
[1]
  pKi: 3.61
[2]
  pKi: 3.28
[3]
  Ratio Ki: 2

## O=C(O)CN(Cc1ccc(/C=C/Cc2ccccc2)cc1)Cc1ccc(C(=O)O)c(C(=O)O)c1
[1]
  pKi: 3.32
[2]
  pKi: 2.96
[3]
  Ratio Ki: 10

## Cc1cccc(CN(CC(=O)O)Cc2ccc(C(=O)O)c(C(=O)O)c2)c1
[1]
  pKi: 3.37
[2]
  pKi: 3.16
[3]
  Ratio Ki: 10

## O=C(O)CN(CCN1CCOCC1)Cc1ccc(C(=O)O)c(C(=O)O)c1
[1]
  pKi: 3.75
[2]
  pKi: 3.16

## O=C(O)CN(Cc1ccc(C(=O)O)c(C(=O)O)c1)Cc1ccccc1OC(F)(F)F
[1]
  pKi: 3.27
[2]
  pKi: 3.15
[3]
  Ratio Ki: 10

## O=C(O)CN(Cc1cccc(C(F)(F)F)c1)Cc1ccc(C(=O)O)c(C(=O)O)c1
[1]
  pKi: 3.36
[2]
  pKi: 3.17
[3]
  Ratio Ki: 10

## O=C(O)CN(Cc1ccc(C(F)(F)F)cc1)Cc1ccc(C(=O)O)c(C(=O)O)c1
[1]
  pKi: 4.62
[2]
  pKi: 3.20
[3]
  Ratio Ki: 10
